The record followed here is ChEMBL document CHEMBL1127019, “(S)-N-tert-butyl-3-(4-(2-methoxyphenyl)-piperazin-1-yl)-2-phenylpropanamide [(S)-WAY-100135]: a selective antagonist at presynaptic and postsynaptic 5-HT1A receptors” (J Med Chem, 1993).

The test system of assay [1] is Rattus norvegicus. The assay is described as follows: Decrease in hippocampal level of 5-HTat preinjection of 0.1 mg/kg, sc. To be noted: route subcutaneous. The assay is classed as functional, Hippocampus.
The target in another assay is Adrenergic receptor beta (Rattus norvegicus, UniProt P18090+P10608+P26255). The assay is described as follows: (§1) In vitro binding affinity towards the noradrenergic beta receptor at 10 e-6 M. In kind it is protein assay. In short, it runs like this: (§2)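 Radioligand binding at the receptor site, run at 10⁻⁶ M. Reported as mean percent inhibition from at least three experiments, each performed in triplicate.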

The subject of assay [2] is Rattus norvegicus. Put plainly: Decrease in hippocampal level of 5-HT at preinjection of 1 mg/kg, sc. To be noted: route subcutaneous. The assay is classed as functional, Hippocampus.
For assay [3], the system named is Rattus norvegicus. The assay is described as follows: Minimum effective dose administered subcutaneously to block the effect of 8-hydroxy-DPAT. In kind it is functional. The essentials: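 Rats pretreated sc with vehicle or test agent, then given 8-OH-DPAT iv 30 min later to induce the behavioral syndrome. Groups of at least 10 rats were used, and the 8-OH-DPAT ED50 was determined by the sequential up/down method.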

The target of assay [4] is D(1A) dopamine receptor (Rattus norvegicus) (UniProt P18901). Put plainly: In vitro binding affinity towards the dopamine receptor D1 at 10 e-6 M. In short, it runs like this:
(§3)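 Radioligand binding in vitro. Values are mean percent inhibition at 10⁻⁶ M, from at least three experiments each run in triplicate.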

The target in assay [5] is Adrenergic receptor alpha-2 (Rattus norvegicus) (UniProt P22086+P19328+P22909). Put plainly: In vitro binding affinity towards the noradrenergic alpha-2 receptor at 10 e-6 M. The assay is classed as protein assay. In short, it runs like this: as §3
The target in assay [6] is D(2) dopamine receptor (Rattus norvegicus) (UniProt P61169). Put plainly: In vitro binding affinity towards the dopamine receptor D2 at 10 e-6 M. In short, it runs like this: as §3
Chain of D(2) dopamine receptor (Rattus norvegicus) (P61169 whole entry): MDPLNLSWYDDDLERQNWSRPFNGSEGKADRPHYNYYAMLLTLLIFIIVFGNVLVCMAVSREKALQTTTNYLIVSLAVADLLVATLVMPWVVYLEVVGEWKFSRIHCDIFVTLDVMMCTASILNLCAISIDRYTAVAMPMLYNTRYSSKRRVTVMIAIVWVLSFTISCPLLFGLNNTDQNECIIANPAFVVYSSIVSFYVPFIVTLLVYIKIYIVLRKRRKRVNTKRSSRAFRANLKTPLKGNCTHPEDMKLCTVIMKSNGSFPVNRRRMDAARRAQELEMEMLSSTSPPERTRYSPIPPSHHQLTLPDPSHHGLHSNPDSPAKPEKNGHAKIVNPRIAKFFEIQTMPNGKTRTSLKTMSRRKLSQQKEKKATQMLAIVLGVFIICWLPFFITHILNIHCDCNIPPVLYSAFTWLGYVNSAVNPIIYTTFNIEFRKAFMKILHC
The target in assay [7] is T1, 5-hydroxytryptamine receptor 2C (Rattus norvegicus) (UniProt P08909).
T1 sequence (whole entry): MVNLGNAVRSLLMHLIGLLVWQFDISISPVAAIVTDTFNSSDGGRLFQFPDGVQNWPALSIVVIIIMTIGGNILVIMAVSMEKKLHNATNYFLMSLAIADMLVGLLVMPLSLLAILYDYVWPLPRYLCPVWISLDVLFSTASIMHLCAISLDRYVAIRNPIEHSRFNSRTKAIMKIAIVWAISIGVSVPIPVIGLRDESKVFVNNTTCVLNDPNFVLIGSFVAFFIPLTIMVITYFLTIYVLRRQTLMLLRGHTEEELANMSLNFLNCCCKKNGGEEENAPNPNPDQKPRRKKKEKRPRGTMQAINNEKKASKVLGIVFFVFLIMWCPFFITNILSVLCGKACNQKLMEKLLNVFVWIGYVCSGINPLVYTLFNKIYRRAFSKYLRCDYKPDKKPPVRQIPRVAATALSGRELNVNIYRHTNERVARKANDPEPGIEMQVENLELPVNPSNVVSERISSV
Put plainly: In vitro binding affinity towards the 5-hydroxytryptamine 1C receptor at 10 e-6 M. In short, it runs like this: as §3

The target of assay [8] is Adrenergic receptor beta (Rattus norvegicus) (UniProt P18090+P10608+P26255). Described as §1. The assay is classed as protein assay. The essentials:
as §2

Assay [9] deals with 5-hydroxytryptamine receptor 1B (Rattus norvegicus) (UniProt P28564). Put plainly: In vitro binding affinity towards the 5-hydroxytryptamine 1B receptor at 10 e-6 M. The essentials: as §3
Chain of 5-hydroxytryptamine receptor 1B (Rattus norvegicus) (P28564 whole entry): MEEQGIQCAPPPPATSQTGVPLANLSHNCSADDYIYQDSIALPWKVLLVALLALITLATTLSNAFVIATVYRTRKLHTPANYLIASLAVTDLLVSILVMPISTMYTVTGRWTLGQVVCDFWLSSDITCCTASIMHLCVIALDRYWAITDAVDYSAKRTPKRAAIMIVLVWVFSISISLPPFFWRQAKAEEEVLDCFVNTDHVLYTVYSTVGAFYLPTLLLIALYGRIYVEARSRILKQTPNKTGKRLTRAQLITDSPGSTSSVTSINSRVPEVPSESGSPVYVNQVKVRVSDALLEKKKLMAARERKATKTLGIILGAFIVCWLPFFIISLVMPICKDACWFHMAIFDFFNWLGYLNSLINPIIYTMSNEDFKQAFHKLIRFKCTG
The target of assay [10] is T2, Adrenergic receptor alpha-1 (Rattus norvegicus, UniProt P15823+P23944+P43140).
T2 sequence (P15823 whole entry): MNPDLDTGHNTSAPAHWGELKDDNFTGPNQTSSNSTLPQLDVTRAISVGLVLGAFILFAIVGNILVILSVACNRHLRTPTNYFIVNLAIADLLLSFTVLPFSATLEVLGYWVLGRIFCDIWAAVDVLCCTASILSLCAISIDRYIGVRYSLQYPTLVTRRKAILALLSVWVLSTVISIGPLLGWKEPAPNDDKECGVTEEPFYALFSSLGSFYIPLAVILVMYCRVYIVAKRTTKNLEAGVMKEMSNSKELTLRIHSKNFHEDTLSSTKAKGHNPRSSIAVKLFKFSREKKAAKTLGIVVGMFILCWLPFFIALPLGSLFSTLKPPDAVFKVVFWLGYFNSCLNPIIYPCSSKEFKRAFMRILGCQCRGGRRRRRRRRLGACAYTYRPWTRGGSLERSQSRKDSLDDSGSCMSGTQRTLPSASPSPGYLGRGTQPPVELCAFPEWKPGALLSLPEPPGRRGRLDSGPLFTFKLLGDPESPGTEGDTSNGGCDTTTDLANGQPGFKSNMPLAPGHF
T2 sequence (P23944 whole entry): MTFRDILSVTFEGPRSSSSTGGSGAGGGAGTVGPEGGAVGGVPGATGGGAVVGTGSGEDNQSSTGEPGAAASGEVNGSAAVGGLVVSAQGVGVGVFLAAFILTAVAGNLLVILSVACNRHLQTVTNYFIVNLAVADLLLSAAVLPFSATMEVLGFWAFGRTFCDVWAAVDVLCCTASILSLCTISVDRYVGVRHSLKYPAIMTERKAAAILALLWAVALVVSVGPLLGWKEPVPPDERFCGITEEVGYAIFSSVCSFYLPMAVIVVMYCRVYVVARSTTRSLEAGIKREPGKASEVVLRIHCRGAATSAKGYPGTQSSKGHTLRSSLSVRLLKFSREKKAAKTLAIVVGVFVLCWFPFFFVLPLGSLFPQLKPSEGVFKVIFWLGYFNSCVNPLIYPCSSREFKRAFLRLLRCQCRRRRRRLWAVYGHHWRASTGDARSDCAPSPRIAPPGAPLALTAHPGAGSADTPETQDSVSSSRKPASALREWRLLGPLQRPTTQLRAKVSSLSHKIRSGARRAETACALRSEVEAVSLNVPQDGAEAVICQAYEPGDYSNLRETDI
T2 sequence (P43140 whole entry): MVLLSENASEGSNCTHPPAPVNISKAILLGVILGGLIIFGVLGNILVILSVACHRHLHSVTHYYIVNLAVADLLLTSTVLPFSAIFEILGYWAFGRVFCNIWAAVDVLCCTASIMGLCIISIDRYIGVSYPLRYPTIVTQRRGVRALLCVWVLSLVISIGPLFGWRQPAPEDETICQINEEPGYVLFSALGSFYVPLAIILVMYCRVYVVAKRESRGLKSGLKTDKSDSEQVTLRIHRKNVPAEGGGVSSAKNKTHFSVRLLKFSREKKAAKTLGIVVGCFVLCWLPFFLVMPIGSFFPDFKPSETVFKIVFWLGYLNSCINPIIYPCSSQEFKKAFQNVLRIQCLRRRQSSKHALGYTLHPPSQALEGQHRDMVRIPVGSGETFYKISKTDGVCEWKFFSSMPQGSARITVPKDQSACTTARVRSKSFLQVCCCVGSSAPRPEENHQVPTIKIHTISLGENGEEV
Put plainly: In vitro binding affinity towards the anor-adrenergic alpha-1 receptor at 10 e-6 M. In kind it is protein assay. The essentials:
as §3

Assay [11] deals with Serotonin 2 (5-HT2) receptor (Rattus norvegicus) (UniProt P30994+P08909+P14842). The assay is described as follows: (§4) In vitro binding affinity towards the 5-hydroxytryptamine 2 receptor at 10 e-6 M. The assay is classed as protein assay. The essentials: as §3
Chain of Serotonin 2 (5-HT2) receptor (Rattus norvegicus) (P14842 whole entry, looked up, one chain of several): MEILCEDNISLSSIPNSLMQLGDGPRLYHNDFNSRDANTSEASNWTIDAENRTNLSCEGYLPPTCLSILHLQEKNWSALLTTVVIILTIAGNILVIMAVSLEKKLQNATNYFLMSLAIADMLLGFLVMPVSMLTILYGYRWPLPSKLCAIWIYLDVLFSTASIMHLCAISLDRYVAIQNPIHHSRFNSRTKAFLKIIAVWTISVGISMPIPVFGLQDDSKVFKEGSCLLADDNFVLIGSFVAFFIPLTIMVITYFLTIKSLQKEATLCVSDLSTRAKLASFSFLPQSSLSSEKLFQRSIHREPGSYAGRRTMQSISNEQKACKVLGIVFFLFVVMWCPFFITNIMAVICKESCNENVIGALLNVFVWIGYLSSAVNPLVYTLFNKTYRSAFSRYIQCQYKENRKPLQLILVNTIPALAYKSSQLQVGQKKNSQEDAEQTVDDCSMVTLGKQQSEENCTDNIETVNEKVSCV
Chain of Serotonin 2 (5-HT2) receptor (Rattus norvegicus) (P30994 whole entry, looked up, one chain of several): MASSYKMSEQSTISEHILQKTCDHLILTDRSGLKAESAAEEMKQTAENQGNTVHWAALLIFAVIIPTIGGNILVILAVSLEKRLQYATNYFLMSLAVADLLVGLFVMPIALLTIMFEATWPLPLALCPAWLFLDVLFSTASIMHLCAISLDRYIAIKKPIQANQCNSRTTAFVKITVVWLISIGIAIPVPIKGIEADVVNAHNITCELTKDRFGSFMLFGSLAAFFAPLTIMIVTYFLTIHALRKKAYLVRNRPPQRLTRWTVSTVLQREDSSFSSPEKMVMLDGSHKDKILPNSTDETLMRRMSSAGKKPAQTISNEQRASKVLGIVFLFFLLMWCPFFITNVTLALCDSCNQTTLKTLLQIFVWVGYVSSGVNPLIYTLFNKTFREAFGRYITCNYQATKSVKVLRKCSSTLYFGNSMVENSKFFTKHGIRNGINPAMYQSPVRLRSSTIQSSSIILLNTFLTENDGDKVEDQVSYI
Assay [12] addresses T3, 5-hydroxytryptamine receptor 1A (Rattus norvegicus, UniProt P19327).
T3 sequence (P19327 whole entry): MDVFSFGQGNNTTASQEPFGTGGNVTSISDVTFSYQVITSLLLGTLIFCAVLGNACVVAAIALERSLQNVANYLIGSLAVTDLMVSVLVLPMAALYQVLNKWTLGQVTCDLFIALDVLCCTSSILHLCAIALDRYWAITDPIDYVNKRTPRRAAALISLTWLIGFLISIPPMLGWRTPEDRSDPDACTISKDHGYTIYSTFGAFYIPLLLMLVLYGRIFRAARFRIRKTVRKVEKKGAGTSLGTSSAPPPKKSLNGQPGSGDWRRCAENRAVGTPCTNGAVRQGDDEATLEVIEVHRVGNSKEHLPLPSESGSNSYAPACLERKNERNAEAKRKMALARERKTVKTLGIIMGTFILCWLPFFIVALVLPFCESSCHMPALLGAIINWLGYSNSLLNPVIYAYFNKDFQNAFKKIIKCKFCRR
The assay is described as follows: In vitro binding affinity towards the 5-hydroxytryptamine 1A receptor was evaluated. In short, it runs like this: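 Receptor binding at the 5-HT1A site, reported as IC50. Each value is the mean IC50 ± standard error of at least three experiments, each run in triplicate.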

Assay [13] relates to Rattus norvegicus. The assay is described as follows: Decrease in hippocampal level of 5-HT at preinjection of 5 mg/kg, sc. In kind it is functional, Hippocampus. To be noted: route subcutaneous. The essentials:
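Microdialysis in conscious, freely moving rats. Test agent given sc, and extracellular 5-HT measured in hippocampus for up to 2.5 h after dosing. Values expressed as % of preinjection control levels.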

Assay [14] deals with T2, Adrenergic receptor alpha-1. Put plainly: In vitro binding affinity towards the alpha-1 receptor at 10 e-6 M. In kind it is protein assay. The essentials: as §3
Assay [15] has as its target Serotonin 2 (5-HT2) receptor (Rattus norvegicus, UniProt P30994+P08909+P14842). Described as §4. In kind it is protein assay. In short, it runs like this: as §3
The target of assay [16] is T2, Adrenergic receptor alpha-1. Put plainly: In vitro binding affinity towards the noradrenergic alpha-1 receptor at 10 e-6 M. The assay is classed as protein assay. The essentials:
as §3

Each structure is given as a SMILES string. Some results are limits rather than exact numbers.

Chain of D(1A) dopamine receptor (Rattus norvegicus) (P18901 whole entry): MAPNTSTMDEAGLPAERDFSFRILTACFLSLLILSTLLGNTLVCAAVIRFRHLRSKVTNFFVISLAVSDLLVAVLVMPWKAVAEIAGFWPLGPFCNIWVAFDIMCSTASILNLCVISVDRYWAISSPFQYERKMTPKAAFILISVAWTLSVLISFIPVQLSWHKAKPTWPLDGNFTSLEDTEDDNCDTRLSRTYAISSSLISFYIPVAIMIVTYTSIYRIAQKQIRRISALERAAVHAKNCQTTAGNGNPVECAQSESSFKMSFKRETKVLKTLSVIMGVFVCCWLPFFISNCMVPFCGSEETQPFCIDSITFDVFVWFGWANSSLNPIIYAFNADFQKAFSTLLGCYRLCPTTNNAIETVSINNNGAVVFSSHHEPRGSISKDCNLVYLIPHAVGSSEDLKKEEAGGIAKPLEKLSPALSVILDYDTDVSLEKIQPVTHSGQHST

In the assay on Rattus norvegicus [1], `CCCN(CCC)C1CCc2cccc(O)c2C1` (centres undefined) [8-OH-DPAT] came in with a Decrease of 19.2%.

Molecule `O=C1CC2(CCCC2)CC(=O)N1CCCCN1CCN(c2ncccn2)CC1` [BUSPIRONE] gave an IC50 at Adrenergic receptor beta of more than 1000 nM. In addition, in the assay with Rattus norvegicus [2], the Decrease was determined as 39.9%.

In turn, `COc1ccccc1N1CCN(C[C@@H](C(=O)NC(C)(C)C)c2ccccc2)CC1` (stereo in doubt; (R)-5) yielded an MED with Rattus norvegicus [3] of 10 mg/kg.

For `COc1ccccc1N1CCN(C[C@@H](C(=O)NC(C)(C)C)c2ccccc2)CC1` [listing 1 of 2 here], the inhibition in [4] was 22%; in assay [5], 11%; in [6], 20%; in [7] it was 50%; in assay [8] it was 12%; in [9], 22%.

Turning to `COc1ccccc1N1CCN(CC(C(=O)NC(C)(C)C)c2ccccc2)CC1` (centres undefined), the inhibition in [4] was found to be 20%; in [11] it was 37%; in assay [5] it was 10%; in [6], 14%; in [7], 37%; in assay [8] it was 20%. For the same molecule, in assay [9], the inhibition worked out at 27%. For the same molecule, the IC50 in [10] worked out at 1491 nM; in assay [12], 33.9 nM. Further, the minimal effective dose with Rattus norvegicus [3] (Rattus norvegicus, sc, read-out: MED) turned out to be 3 mg/kg.

In the assay with Rattus norvegicus [13], `COc1ccccc1N1CCN(CCN2C(=O)CC3(CCCC3)CC2=O)CC1.Cl.Cl` showed a Decrease of 37.6%.

In the case of `COc1ccccc1N1CCN(C[C@@H](C(=O)NC(C)(C)C)c2ccccc2)CC1` [listing 2 of 2 here], the values for the IC50 in [12], in assay [14] and in assay [15] were 15.5 nM, 1878 nM and 1393 nM, respectively.

Consider `COc1ccccc1N1CCN(C[C@H](C(=O)NC(C)(C)C)c2ccccc2)CC1`, for which the inhibition was found to be 2% in assay [4]; 13% in assay [11]; 7% in assay [5]; 4% in [6]; 14% in assay [7]; 7% in [8]. Moreover, the inhibition in [9] was 21%. Further, the IC50 turned out to be 2781 nM in assay [16] and 437 nM in [12].

As to `COc1ccccc1N1CCN(C[C@@H](C(=O)NC(C)(C)C)c2ccccc2)CC1` (stereo in doubt; (S)-5), the MED in the assay with Rattus norvegicus [3] was found to be 1 mg/kg.

Broadly, the IC50 is the concentration at which inhibition is half-maximal. A higher IC50 goes with weaker potency. The inhibition is the relative decrease from the control value, in per cent. Higher therefore signals a response far below the control.
